{"data": "Experimental data gathered from unrelated publications", "effect on": "metabolic stability", "host": "human", "note": "Compare with care: the assays were run in different laboratories."}
{"Structure (SMILES)": "CCn1cnc2c([C@@](O)(CC)c3ccc(C(F)(F)F)nc3)n(C)nc2c1=O", "medium": "liver microsomes", "tested at": "0.5 µM", "pH": "pH 7.4", "measurement": "microsomal CLint", "value": "< 3 µL/min/mg"}
{"Structure (SMILES)": "O=C(O)Cc1ccccc1Nc1c(Cl)cccc1Cl", "medium": "liver microsomes", "measurement": "scaled CLint", "value": "10.4 L/h/kg"}
{"Structure (SMILES)": "C[C@]1(C(=O)[C@H](Cc2ccccc2)NC(=O)[C@@H]2COCCCCCC(=O)N3C[C@H](F)C[C@H]3C(=O)N2)CO1", "medium": "liver microsomes", "tested at": "2 µM", "time": "1 h", "measurement": "scaled CLint", "value": "5.59 L/h/kg"}
{"Structure (SMILES)": "Nc1ncnc2c1ncn2[C@@H]1O[C@H](CO)C[C@H]1O", "medium": "liver microsomes", "tested at": "1 µM", "measurement": "microsomal CLint", "value": "142 µL/min/mg"}
{"Structure (SMILES)": "CC(C)C[C@H](NC(=O)[C@@H]1COCCCCCC(=O)NCC(=O)N2CCC[C@H]2C(=O)N1)C(=O)[C@@]1(C)CO1", "medium": "liver microsomes", "tested at": "2 µM", "time": "1 h", "measurement": "scaled CLint", "value": "1.35 L/h/kg"}
{"Structure (SMILES)": "CCN(CCN)c1ccc(Nc2cc(NC3CC3)n3ncc(C#N)c3n2)cc1-n1cnnc1", "medium": "liver microsomes", "measurement": "scaled CLint", "value": "< 0.408 L/h/kg"}
{"Structure (SMILES)": "Cc1ccc(Cn2cc(C(=O)NN)c(=O)c3cc(Oc4ccccc4)ccc32)cc1", "medium": "liver microsomes", "tested at": "1 µM", "measurement": "microsomal CLint", "value": "< 11.6 µL/min/mg"}
{"Structure (SMILES)": "C[C@]1(C(=O)[C@H](CC2=CCCC2)NC(=O)[C@@H]2COCCCCCC(=O)N3C[C@H](F)C[C@H]3C(=O)N2)CO1", "medium": "liver microsomes", "tested at": "2 µM", "time": "1 h", "measurement": "scaled CLint", "value": "9 L/h/kg"}
{"Structure (SMILES)": "Cn1nc2c(=O)n(C3CC3)nc(C3CC3)c2c1Cc1ccc(C(F)(F)F)c(F)c1", "medium": "liver microsomes", "tested at": "0.5 µM", "pH": "pH 7.4", "measurement": "microsomal CLint", "value": "4.6 µL/min/mg"}
{"Structure (SMILES)": "CC[N+]1(C)CCN(c2ccc(C(=O)Nc3cccc(C)n3)cc2)CC1", "medium": "liver microsomes", "measurement": "microsomal CLint", "value": "< 3 µL/min/mg"}
{"Structure (SMILES)": "O=C(O)Cc1ccccc1Nc1c(Cl)cccc1Cl", "medium": "hepatocytes", "tested at": "0.5 µM", "pH": "pH 7.4", "measurement": "hepatocyte CLint", "value": "98.2 µL/min/10⁶ cells"}
{"Structure (SMILES)": "O=C1CC[C@H](N2Cc3cc(N4CCN(CC5CCN(c6ccc([C@@H]7c8ccc(O)cc8CC[C@@H]7c7ccccc7)cc6)CC5)CC4)ccc3C2=O)C(=O)N1", "medium": "hepatocytes", "tested at": "1 µM", "measurement": "hepatocyte CLint", "value": "13 µL/min/10⁶ cells"}
{"Structure (SMILES)": "CC(C)C[C@H](NC(=O)[C@@H]1COCCCCCC(=O)N2CC(F)(F)C[C@H]2C(=O)N1)C(=O)[C@@]1(C)CO1", "medium": "liver microsomes", "tested at": "2 µM", "time": "1 h", "measurement": "scaled CLint", "value": "3.46 L/h/kg"}
{"Structure (SMILES)": "CCC(CC)COC(=O)[C@H](C)N[P@](=O)(OC[C@@H]1C[C@@H](O)[C@H](n2cnc3c(N)nc(F)nc32)O1)Oc1ccccc1", "medium": "liver microsomes", "tested at": "1 µM", "measurement": "microsomal CLint", "value": "1230 µL/min/mg"}
{"Structure (SMILES)": "O=c1ccc2cc(O)ccc2o1", "medium": "liver microsomes", "measurement": "microsomal CLint", "value": "22 µL/min/mg"}
{"Structure (SMILES)": "Cn1c(=O)c2c(ncn2C)n(C)c1=O", "medium": "hepatocytes", "tested at": "0.5 µM", "pH": "pH 7.4", "measurement": "hepatocyte CLint", "value": "1.85 µL/min/10⁶ cells"}
{"Structure (SMILES)": "CCC(CC)COC(=O)[C@H](C)N[P@](=O)(OC[C@@H]1C[C@@H](O)[C@H](n2cnc3c(N)ncnc32)O1)Oc1ccccc1", "medium": "liver microsomes", "tested at": "1 µM", "measurement": "microsomal CLint", "value": "2120 µL/min/mg"}
{"Structure (SMILES)": "CCOc1ccc(NC(C)=O)cc1", "medium": "liver microsomes", "measurement": "microsomal CLint", "value": "20.7 µL/min/mg"}
{"Structure (SMILES)": "CCn1cc(C)c2c(C(O)c3ccc(Cl)c(F)c3)n(C)nc2c1=O (stereo not shown)", "medium": "liver microsomes", "tested at": "0.5 µM", "pH": "pH 7.4", "measurement": "microsomal CLint", "value": "23 µL/min/mg"}
